Reference: paper PMC6598221 (Saudi Pharmaceutical Journal : SPJ, 2019)

Target: trypsin from porcine pancreas (Sus scrofa, UniProt P00761)
Assay: trypsin inhibition assay
Assay type: biochemical
Procedure, shortened: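 Porcine pancreatic trypsin. Test compound stock diluted twofold in 50 mM Tris buffer (20 mM CaCl2, pH 8.2). Trypsin and BAPNA added at final 40 and 160 µg/mL, incubated at 37 °C for 12 min, stopped with 30% acetic acid, A410 read. IC50 derived from % inhibition. Caffeic and tannic acids were reference inhibitors. Means ± standard errors; one-way ANOVA with Tukey's test, p < 0.05.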

trypsin from porcine pancreas, sequence (P00761 9-231): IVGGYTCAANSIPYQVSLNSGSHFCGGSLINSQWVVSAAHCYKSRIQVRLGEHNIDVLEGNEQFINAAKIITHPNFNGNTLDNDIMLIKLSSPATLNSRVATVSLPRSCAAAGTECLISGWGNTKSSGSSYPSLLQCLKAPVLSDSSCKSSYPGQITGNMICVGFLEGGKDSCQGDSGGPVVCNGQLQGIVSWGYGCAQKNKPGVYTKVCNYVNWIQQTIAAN

IC50 | IC50 trypsin inhibition | Compound
40.6 mM | – | O=C(O)/C=C/c1ccc(O)c(O)c1 [caffeic acid]
– | 75.66 µg/mL | tannic acid
